Data published in ChEMBL document CHEMBL1148256, “Synthesis of new fluoroquinolones and evaluation of their in vitro activity on Toxoplasma gondii and Plasmodium spp” (Bioorg Med Chem Lett, 2004).

Experiments:
MRC5 = assay: In vitro inhibitory activity on MRC5 fibroblast tissue cultures inoculated with virulent RH strain of Toxoplasma gondii; type: functional, cell-based; details: Homo sapiens
How it was run: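 Confluent MRC5 fibroblast monolayers inoculated with 2000 fresh RH tachyzoites; compounds added at various concentrations after 4 h, then 72 h further incubation. Eight uninfected and eight drug-free control wells per plate. Cold-methanol-fixed cultures assayed by ELISA with peroxidase-labelled anti-SAG-1 monoclonal antibody, read at 405 nm against uninfected blank. IC50 from linear regression of OD versus log concentration.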

Plasmodium falciparum = assay: In vitro inhibitory activity against chloroquine-resistant Plasmodium falciparum NF54-R in blood; type: functional, organism-based
Plasmodium yoelii yoelii = assay: In vitro inhibitory activity against hepatic stages of Plasmodium yoelii yoelii 265 BY; type: functional, organism-based

Compound: COc1c(N2CCNC(C)C2)c(F)cc2c(=O)c(C(=O)O)cn(C3CC3)c12 (stereo not drawn) [GATIFLOXACIN]
- IC50 (MRC5): 12.7 µM
- IC50 (Plasmodium falciparum): 29 µM

Compound: COc1c(N2C[C@@H]3CCCN[C@@H]3C2)c(F)cc2c(=O)c(C(=O)O)cn(C3CC3)c12 [MOXIFLOXACIN]
- IC50 (MRC5): 10.9 µM
- IC50 (Plasmodium falciparum): 45 µM

Compound: N[C@@H]1[C@H]2CN(c3nc4c(cc3F)c(=O)c(C(=O)O)cn4C3CC3)C[C@@H]12 [TROVAFLOXACIN4]
- IC50 (MRC5): 1.68 µM

Compound: N[C@@H]1[C@H]2CN(c3nc4c(cc3F)c(=O)c(C(=O)O)cn4-c3ccc(F)cc3F)C[C@@H]12 [TROVAFLOXACIN]
- IC50 (MRC5): 0.96 µM
- IC50 (Plasmodium falciparum): 22 µM
- IC50 (Plasmodium yoelii yoelii): 74 µM
